ChEMBL document CHEMBL1140700, “Substituted pyrazoles as hepatoselective HMG-CoA reductase inhibitors: discovery of (3R,5R)-7-[2-(4-fluoro-phenyl)-4-isopropyl-5-(4-methyl-benzylcarbamoyl)-2H-pyrazol-3-yl]-3,5-dihydroxyheptanoic acid (PF-3052334) as a candidate for the treatment of hypercholesterolemia” (J Med Chem, 2008)

What was measured:
L6 = experiment: Inhibition of cholesterol synthesis in rat L6 cells; assay type: functional, cell-based
Syrian golden hamster [1] = experiment: Inhibition of cholesterol synthesis in Goldern Syrian hamster blood at 10 mg/kg, po after 2 to 4 hrs relative to control; assay type: functional; conditions: Mesocricetus auratus, read-out: Inhibition
How it was run: (§1)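 Hamsters on chow with 2.5% cholestyramine from 3 days prior; oral gavage of vehicle or compound (10 mpk), n = 8/group. At 2 h (2–4 h arm) or 4 h (4–6 h arm) postdose, i.p. 80 µCi 14C sodium acetate in 0.9% NaCl; euthanized 2 h later, cardiac blood, plasma saponified and extracted, 14C cholesterol counted; % change vs untreated controls.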

[2] = molecular target: T1, 3-hydroxy-3-methylglutaryl-coenzyme A reductase (Rattus norvegicus, UniProt P51639); experiment: Inhibition of HMG-CoA reductase in Sprague-Dawley rat liver microsomes; design: species or system Microsome
T1 sequence (P51639 whole entry): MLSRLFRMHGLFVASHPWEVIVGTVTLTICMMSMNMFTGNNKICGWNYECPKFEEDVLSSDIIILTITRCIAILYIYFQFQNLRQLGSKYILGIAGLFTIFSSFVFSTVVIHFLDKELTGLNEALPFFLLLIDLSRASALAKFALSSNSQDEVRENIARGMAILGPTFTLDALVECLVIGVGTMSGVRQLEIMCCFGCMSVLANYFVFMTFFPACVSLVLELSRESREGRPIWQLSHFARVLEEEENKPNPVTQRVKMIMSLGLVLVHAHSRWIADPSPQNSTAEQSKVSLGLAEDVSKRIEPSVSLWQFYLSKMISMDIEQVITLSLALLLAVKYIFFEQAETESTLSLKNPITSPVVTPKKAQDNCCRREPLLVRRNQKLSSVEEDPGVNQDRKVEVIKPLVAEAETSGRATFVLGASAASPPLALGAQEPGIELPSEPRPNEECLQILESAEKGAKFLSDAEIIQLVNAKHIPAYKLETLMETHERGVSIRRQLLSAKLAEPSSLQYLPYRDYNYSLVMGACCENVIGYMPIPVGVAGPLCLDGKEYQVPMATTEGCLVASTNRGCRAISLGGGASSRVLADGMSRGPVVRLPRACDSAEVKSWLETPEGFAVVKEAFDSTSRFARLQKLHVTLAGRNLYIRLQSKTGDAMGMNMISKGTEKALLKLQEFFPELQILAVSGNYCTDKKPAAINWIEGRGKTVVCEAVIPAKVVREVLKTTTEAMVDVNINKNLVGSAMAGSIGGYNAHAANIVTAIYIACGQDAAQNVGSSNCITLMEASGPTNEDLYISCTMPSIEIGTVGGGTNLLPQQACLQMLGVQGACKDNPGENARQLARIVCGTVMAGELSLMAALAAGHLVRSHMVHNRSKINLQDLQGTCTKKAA
How it was run: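 Rat liver microsomes (35 µg/mL) in 100 mM NaH2PO4, 10 mM imidazole, 10 mM EDTA, preincubated with compound in DMSO 0.5 h on ice; 14C-HMG-CoA (0.024 µCi) with 15 mM NADPH and 25 mM DTT added, 0.75 h at 37 °C. Stopped with HCl, lactonized to mevalonolactone, anion-exchange resin separation, scintillation counting; IC50 by curve fit.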

Hepatocyte [3] = experiment: Inhibition of cholesterol synthesis in rat hepatocytes; assay type: functional, cell-based
How it was run: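 Frozen rat hepatocytes on collagen-coated wells, 10^5 cells/well, grown 24 h in DMEM/10% FBS/10 mM HEPES. Compound preincubation 4 h, then 1 µCi/mL 14C acetic acid for 4 h more.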

Cavia porcellus [4] = experiment: Reduction of LDL level in chow fed Hartley guinea pig serum at 20 mg/kg/day, po for 7 days relative to rosuvastatin; assay type: functional, Hartely; design: scale not given: the % may be the effect or the level left
How it was run: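 Male Hartley guinea pigs (300–500 g) on chow diet 5025, acclimated ≥1 week; vehicle or compound suspension by daily oral gavage at 10 or 20 mpk (n = 8/group) for 7 days; sacrificed 2 h after final dose; LDL cholesterol as mean % change from vehicle group.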

Hepatocyte [5] = experiment: Ratio of IC50 for cholesterol synthesis in rat myocytes to rat hepatocytes; assay type: functional
Syrian golden hamster [6] = experiment: Inhibition of cholesterol synthesis in Golden Syrian hamster blood at 10 mg/kg, po after 4 to 6 hrs relative to control; assay type: functional; conditions: Mesocricetus auratus, read-out: Inhibition; how it was run: as §1
Cavia porcellus [7] = experiment: Reduction of LDL level in po dosed Hartley guinea pig plasma after 7 days; assay type: functional; conditions: Hartely, 168 h

Row | SMILES | IC50 (L6) [nM] | % change in cholesterol synthesis vs control at 10 mg/kg (Syrian golden hamster [1]) [%] | IC50 [2] [nM] | IC50 (Hepatocyte [3]) [nM] | Activity (Cavia porcellus [4]) [%] | Ratio IC50 (Hepatocyte [5]) | Percent change in cholesterol synthesis vs control at 10 mg/kg (Syrian golden hamster [6]) [%] | ED50 (Cavia porcellus [7]) [mg/kg]
1 | Cc1cccc(CN(C)C(=O)c2nn(-c3ccc(F)cc3)c(CC[C@@H](O)C[C@@H](O)CC(=O)[O-])c2C(C)C)c1.[Na+] | 4800 | -72 | 6.1 | 0.6 | -15 | 8000 | – | –
2 | CC(C)c1c(C(=O)N(C)Cc2ccc(F)cc2F)nn(-c2ccc(F)cc2)c1CC[C@@H](O)C[C@@H](O)CC(=O)[O-].[Na+] | 4400 | -82 | 7 | 2.1 | -32 | 2100 | -17 | –
3 | CC(C)c1c(C(=O)N(C)Cc2cccc(F)c2F)nn(-c2ccc(F)cc2)c1CC[C@@H](O)C[C@@H](O)CC(=O)[O-].[Na+] | 5700 | -81 | 9 | 0.6 | -45 | 9500 | -22 | –
4 | CC(C)c1c(C(=O)N(C)[C@@H](C)c2ccccc2)nn(-c2ccc(F)cc2)c1CC[C@@H](O)C[C@@H](O)CC(=O)O | 41000 | – | – | 3.5 | – | – | – | –
5 | CC(C)c1c(C(=O)N2CCCC2c2ccccc2)nn(-c2ccc(F)cc2)c1CC[C@@H](O)C[C@@H](O)CC(=O)O (some centres not stated) | 130 | – | 7.3 | 4 | – | – | – | –
6 | CC(C)c1c(C(=O)N2CCCC(c3ccccc3)C2)nn(-c2ccc(F)cc2)c1CC[C@@H](O)C[C@@H](O)CC(=O)O (some centres not stated) | 680 | -80 | 1.5 | 0.4 | – | – | -15 | –
7 | CC(C)c1c(C(=O)N2CCC[C@H](c3ccccc3)C2)nn(-c2ccc(F)cc2)c1CC[C@@H](O)C[C@@H](O)CC(=O)O | – | -78 | 2 | 0.3 | – | – | – | –
8 | COc1ccc(CNC(=O)c2nn(-c3ccc(F)cc3)c(CC[C@@H](O)C[C@@H](O)CC(=O)O)c2C(C)C)cc1 | 460 | – | 2.8 | 0.4 | – | – | – | –
9 | COCc1cccc(CNC(=O)c2nn(-c3ccc(F)cc3)c(CC[C@@H](O)C[C@@H](O)CC(=O)[O-])c2C(C)C)c1.[Na+] | 1800 | -71 | 7 | 0.7 | -42 | 2600 | -19 | –
10 | CC(C)c1c(C(=O)NCc2cccc(C#N)c2)nn(-c2ccc(F)cc2)c1CC[C@@H](O)C[C@@H](O)CC(=O)O | 2400 | – | 2.2 | 1.4 | – | – | – | –
11 | CC(C)c1c(CC[C@@H](O)C[C@@H](O)CC(=O)O)nn(-c2ccc(F)cc2)c1C(=O)NCc1ccccc1 | – | – | 520 | – | – | – | – | –
12 | Cc1ccc(CN(C)C(=O)c2nn(-c3ccc(F)cc3)c(CC[C@@H](O)C[C@@H](O)CC(=O)O)c2C(C)C)cc1 | 4000 | – | 9.9 | 1.8 | – | – | – | –
13 | CC(C)c1c(C(=O)N(C)Cc2ccccc2F)nn(-c2ccc(F)cc2)c1CC[C@@H](O)C[C@@H](O)CC(=O)O | 17000 | -69 | 4.8 | 0.5 | – | – | -30 | –
14 | CCN(Cc1ccccc1)C(=O)c1nn(-c2ccc(F)cc2)c(CC[C@@H](O)C[C@@H](O)CC(=O)O)c1C(C)C | 4400 | – | 3.8 | 5.5 | – | – | – | –
15 | CC(C)c1c(C(=O)N(C)Cc2cccc(F)c2)nn(-c2ccc(F)cc2)c1CC[C@@H](O)C[C@@H](O)CC(=O)O | 6000 | -65 | 3.9 | 0.2 | – | – | – | –
16 | CC(C)c1c(C(=O)N(Cc2ccccc2)C(C)C)nn(-c2ccc(F)cc2)c1CC[C@@H](O)C[C@@H](O)CC(=O)O | 9800 | – | 9.8 | 10 | – | – | – | –
17 | CC(C)c1c(C(=O)N(C)Cc2ccc(F)cc2)nn(-c2ccc(F)cc2)c1CC[C@@H](O)C[C@@H](O)CC(=O)O | 6000 | -71 | 6.6 | 0.5 | – | – | – | –
18 | CC(C)c1c(C(=O)NCc2ccc(C(=O)N(C)C)cc2)nn(-c2ccc(F)cc2)c1CC[C@@H](O)C[C@@H](O)CC(=O)O | 21000 | – | 25 | 23 | – | – | – | –
19 | CC(C)c1c(C(=O)N2CCCCC2c2ccccc2)nn(-c2ccc(F)cc2)c1CC[C@@H](O)C[C@@H](O)CC(=O)O (some centres not stated) | 330 | – | 6.1 | 1.1 | – | – | – | –
20 | COc1ccc(CN(C)C(=O)c2nn(-c3ccc(F)cc3)c(CC[C@@H](O)C[C@@H](O)CC(=O)O)c2C(C)C)cc1 | 5800 | -57 | 12 | 0.3 | – | – | – | –
21 | CC(C)c1c(C(=O)NCc2ccc(F)cc2)nn(-c2ccc(F)cc2)c1CC[C@@H](O)C[C@@H](O)CC(=O)O | 490 | – | 3.8 | 0.7 | – | – | – | –
22 | Cc1ccc(CNC(=O)c2nn(-c3ccc(F)cc3)c(CC[C@@H](O)C[C@@H](O)CC(=O)[O-])c2C(C)C)cc1.[Na+] | 730 | -74 | 1.9 | 0.9 | -41 | 810 | -15 | 3.6
23 | CC(C)c1c(C(=O)N(C)Cc2ccccc2)nn(-c2ccc(F)cc2)c1CC[C@@H](O)C[C@@H](O)CC(=O)[O-].[Na+] | 3100 | -61 | 5.9 | 0.2 | -20 | 16000 | -16 | –
24 | CC(C)c1c(C(=O)NCc2ccccc2)nn(-c2ccc(F)cc2)c1CC[C@@H](O)C[C@@H](O)CC(=O)O | 100 | – | 4.7 | 0.3 | – | – | – | –
25 | COCc1c(C(C)C)nc(C(C)C)c(/C=C/[C@@H](O)C[C@@H](O)CC(=O)O)c1-c1ccc(F)cc1 [CERIVASTATIN] | 3 | – | – | 1.7 | – | – | – | –
